Assay results published in ChEMBL document CHEMBL1132940, “Pharmacophore/receptor models for GABA(A)/BzR subtypes (alpha1beta3gamma2, alpha5beta3gamma2, and alpha6beta3gamma2) via a comprehensive ligand-mapping approach” (J Med Chem, 2000).

Columns and labels:
[1] = molecular target: T1, GABA-A receptor; alpha-3/beta-3/gamma-2 (Homo sapiens, UniProt P18507+P28472+P34903); assay: Binding affinity for human recombinant gamma-aminobutyric-acid (GABA) A receptor alpha-3-beta-3-gamma-2; type: protein-complex assay
T1 sequence (P18507 whole entry): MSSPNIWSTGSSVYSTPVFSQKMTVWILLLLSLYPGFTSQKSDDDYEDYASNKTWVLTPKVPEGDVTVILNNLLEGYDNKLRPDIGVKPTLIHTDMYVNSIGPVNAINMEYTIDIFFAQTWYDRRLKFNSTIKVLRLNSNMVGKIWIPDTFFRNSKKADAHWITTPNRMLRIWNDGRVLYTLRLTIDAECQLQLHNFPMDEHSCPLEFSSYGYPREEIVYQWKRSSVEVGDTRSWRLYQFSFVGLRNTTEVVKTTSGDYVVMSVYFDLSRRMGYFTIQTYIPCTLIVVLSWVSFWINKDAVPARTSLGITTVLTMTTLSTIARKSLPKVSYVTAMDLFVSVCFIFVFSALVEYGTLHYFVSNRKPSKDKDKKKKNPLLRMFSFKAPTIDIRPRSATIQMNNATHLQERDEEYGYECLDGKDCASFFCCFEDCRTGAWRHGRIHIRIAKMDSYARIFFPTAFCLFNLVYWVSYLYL
T1 sequence (P28472 whole entry): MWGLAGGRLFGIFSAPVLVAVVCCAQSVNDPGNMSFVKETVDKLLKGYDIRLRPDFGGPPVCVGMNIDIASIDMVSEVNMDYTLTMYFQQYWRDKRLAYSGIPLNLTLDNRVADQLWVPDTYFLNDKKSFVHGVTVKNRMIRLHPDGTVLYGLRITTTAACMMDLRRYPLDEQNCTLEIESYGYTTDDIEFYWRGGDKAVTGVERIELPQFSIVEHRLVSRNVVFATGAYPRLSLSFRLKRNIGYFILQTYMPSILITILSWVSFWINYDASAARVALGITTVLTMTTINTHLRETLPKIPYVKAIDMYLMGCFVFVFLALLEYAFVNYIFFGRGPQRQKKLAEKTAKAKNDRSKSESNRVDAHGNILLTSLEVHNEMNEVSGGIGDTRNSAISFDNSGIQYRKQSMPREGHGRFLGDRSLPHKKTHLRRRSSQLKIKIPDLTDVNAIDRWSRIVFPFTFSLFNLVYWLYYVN
T1 sequence (P34903 whole entry): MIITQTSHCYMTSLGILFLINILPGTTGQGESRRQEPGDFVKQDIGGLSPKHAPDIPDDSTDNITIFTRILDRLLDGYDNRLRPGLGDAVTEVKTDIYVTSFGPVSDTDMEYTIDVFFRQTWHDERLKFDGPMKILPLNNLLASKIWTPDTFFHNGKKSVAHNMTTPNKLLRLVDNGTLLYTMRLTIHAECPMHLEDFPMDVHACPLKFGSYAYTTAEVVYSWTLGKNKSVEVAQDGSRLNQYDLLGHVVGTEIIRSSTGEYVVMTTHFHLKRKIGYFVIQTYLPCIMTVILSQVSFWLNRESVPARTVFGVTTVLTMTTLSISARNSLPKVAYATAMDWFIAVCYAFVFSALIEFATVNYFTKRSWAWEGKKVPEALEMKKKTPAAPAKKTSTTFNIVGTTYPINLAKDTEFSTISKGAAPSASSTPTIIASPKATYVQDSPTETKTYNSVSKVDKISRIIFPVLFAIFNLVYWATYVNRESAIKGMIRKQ

[2] = molecular target: T2, GABA-A receptor; alpha-1/beta-3/gamma-2 (Homo sapiens, UniProt P14867+P18507+P28472); assay: Binding affinity for human recombinant gamma-aminobutyric-acid (GABA) A receptor alpha-1-beta-3-gamma-2; type: protein-complex assay
T2 sequence (P14867 whole entry): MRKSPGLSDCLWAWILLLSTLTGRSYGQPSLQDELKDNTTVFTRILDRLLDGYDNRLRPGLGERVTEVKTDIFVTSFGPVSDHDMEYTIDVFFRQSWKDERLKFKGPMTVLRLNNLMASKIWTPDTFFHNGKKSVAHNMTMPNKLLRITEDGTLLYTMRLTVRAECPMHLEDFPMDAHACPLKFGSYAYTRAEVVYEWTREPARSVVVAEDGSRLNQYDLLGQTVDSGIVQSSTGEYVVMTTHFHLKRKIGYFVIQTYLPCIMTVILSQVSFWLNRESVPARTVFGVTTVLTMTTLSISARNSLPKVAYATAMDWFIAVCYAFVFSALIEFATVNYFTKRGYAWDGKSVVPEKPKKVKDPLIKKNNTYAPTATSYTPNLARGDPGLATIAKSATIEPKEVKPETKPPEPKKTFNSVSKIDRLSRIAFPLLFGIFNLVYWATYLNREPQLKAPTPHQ
T2 sequence (P18507 whole entry): T1 sequence (P18507 whole entry)
T2 sequence (P28472 whole entry): T1 sequence (P28472 whole entry)

[3] = molecular target: T3, GABA-A receptor; alpha-2/beta-3/gamma-2 (Homo sapiens, UniProt P18507+P28472+P47869); assay: Binding affinity to human recombinant gamma-aminobutyric-acid (GABA) A receptor alpha-2-beta-3-gamma-2; type: protein-complex assay
T3 sequence (P18507 whole entry): T1 sequence (P18507 whole entry)
T3 sequence (P28472 whole entry): T1 sequence (P28472 whole entry)
T3 sequence (P47869 whole entry): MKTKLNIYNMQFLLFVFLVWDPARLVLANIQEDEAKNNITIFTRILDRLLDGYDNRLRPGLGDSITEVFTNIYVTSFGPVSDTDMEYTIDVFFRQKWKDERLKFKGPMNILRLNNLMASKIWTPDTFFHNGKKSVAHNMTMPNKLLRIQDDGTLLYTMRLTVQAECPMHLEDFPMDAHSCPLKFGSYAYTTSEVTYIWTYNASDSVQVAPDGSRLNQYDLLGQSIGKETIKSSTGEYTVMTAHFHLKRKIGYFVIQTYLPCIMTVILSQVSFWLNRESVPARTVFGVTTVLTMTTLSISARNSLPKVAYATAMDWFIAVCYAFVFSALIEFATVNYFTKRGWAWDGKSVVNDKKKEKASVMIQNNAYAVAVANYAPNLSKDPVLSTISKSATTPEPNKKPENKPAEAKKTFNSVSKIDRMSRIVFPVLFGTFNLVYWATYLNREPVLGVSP

[4] = molecular target: T4, GABA-A receptor; alpha-5/beta-3/gamma-2 (Homo sapiens, UniProt P18507+P28472+P31644); assay: Binding affinity for human recombinant gamma-aminobutyric-acid (GABA) A receptor alpha-5-beta-3-gamma-2; type: protein-complex assay
T4 sequence (P18507 whole entry): T1 sequence (P18507 whole entry)
T4 sequence (P28472 whole entry): T1 sequence (P28472 whole entry)
T4 sequence (P31644 whole entry): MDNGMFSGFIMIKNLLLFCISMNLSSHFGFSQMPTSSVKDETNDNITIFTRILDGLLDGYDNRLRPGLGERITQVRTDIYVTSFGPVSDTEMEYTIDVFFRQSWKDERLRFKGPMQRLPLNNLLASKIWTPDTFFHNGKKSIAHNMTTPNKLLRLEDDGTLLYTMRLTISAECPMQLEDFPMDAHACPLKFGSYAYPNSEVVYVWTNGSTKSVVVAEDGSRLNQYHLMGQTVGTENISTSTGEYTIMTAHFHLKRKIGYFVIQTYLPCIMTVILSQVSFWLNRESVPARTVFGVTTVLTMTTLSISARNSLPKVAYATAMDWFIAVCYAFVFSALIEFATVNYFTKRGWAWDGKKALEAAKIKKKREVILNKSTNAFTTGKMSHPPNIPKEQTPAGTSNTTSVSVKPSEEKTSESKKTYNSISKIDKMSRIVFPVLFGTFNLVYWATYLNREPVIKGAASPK

[5] = Selectivity ratio of alpha1 beta-3 gamma2 GABA A / BzR and alpha5 beta-3 gamma2 GABA A / BzR
[6] = molecular target: GABA-A receptor; alpha-6/beta-3/gamma-2 (Homo sapiens, UniProt P18507+P28472+Q16445); assay: Binding affinity for human recombinant gamma-aminobutyric-acid (GABA) A receptor alpha-6-beta-3-gamma-2; type: protein-complex assay
How it was run: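 Ltk⁻ cells expressing human α6β3γ2 were harvested by scraping into PBS, centrifuged at 3000g and resuspended in 10 mM KH₂PO₄/100 mM KCl (pH 7.4). Incubation was 1 h at 4 °C with filter harvest and scintillation counting.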

[7] = molecular target: T2, GABA-A receptor; alpha-1/beta-3/gamma-2; assay: Binding affinity towards human GABA-A receptor alpha-1-beta-3-gamma-2 subunits; type: protein-complex assay

Chain of GABA-A receptor; alpha-6/beta-3/gamma-2 (Q16445 whole entry, one chain of several): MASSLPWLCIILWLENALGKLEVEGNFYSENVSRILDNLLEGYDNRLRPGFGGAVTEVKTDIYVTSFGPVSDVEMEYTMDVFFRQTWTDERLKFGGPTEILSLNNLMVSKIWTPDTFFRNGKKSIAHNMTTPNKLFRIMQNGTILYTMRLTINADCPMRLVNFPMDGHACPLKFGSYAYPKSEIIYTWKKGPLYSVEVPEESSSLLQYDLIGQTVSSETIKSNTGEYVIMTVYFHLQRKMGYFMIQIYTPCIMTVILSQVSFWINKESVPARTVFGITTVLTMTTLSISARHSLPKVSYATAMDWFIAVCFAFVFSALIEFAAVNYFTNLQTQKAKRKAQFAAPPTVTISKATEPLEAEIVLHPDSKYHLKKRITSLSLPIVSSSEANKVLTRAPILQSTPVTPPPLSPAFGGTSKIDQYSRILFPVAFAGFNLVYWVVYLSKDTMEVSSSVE

| SMILES | Ki [1] | Ki [2] | Ki [3] | Ki [4] | Ratio [5] | Ki [6] | Ki [7] |
| --- | --- | --- | --- | --- | --- | --- | --- |
| O=C1CN=C(c2ccccc2)c2ccccc2N1 [RO-052921] | 350 nM | 286 nM | 233 nM | 140 nM | 2.04 | > 3000 nM | – |
| CN1C(=O)CN=C(c2ccccc2)c2cc(Br)ccc21 | 31 nM | 9.4 nM | 9.3 nM | 7.7 nM | 1.22 | > 3000 nM | – |
| CN1C(=O)CN=C(c2cccs2)c2cc(F)ccc21 | 205 nM | 141 nM | 215 nM | 65.5 nM | 2.15 | > 300 nM | – |
| CN1C(=O)CN=C(c2ccccc2)c2ccccc21 | 318 nM | 81 nM | 138 nM | 96 nM | 0.84 | > 3000 nM | – |
| O=C1CN=C(c2cccs2)c2cc(F)ccc2N1 | 405 nM | 175 nM | 335 nM | 150 nM | 1.17 | > 300 nM | – |
| C#Cc1ccc2c(c1)C(c1ccccc1)=NCC(=O)N2C | 47.4 nM | 76.3 nM | 42.1 nM | 6.8 nM | 11.2 | > 3000 nM | – |
| CN1C(=O)CN=C(c2ccccc2)c2cc(C#C[Si](C)(C)C)ccc21 | 203 nM | 94 nM | 73 nM | 63 nM | 1.49 | > 3000 nM | – |
| CC(C)(C)C(=O)Oc1ccc2c(c1)[nH]c1c3c4ccccc4nc-3c[nH]c12 | – | – | – | > 3000 nM | – | > 10000 nM | 156 nM |
| CN1C(=O)CN=C(C2CCC2)c2cc(F)ccc21 | > 300 nM | > 300 nM | > 300 nM | > 300 nM | – | > 300 nM | – |
| CCCC(=O)c1cc2c(cn1)[nH]c1ccccc12 | 21 nM | 2.1 nM | 16 nM | 995 nM | – | > 3000 nM | – |
| Clc1cccn2c1nc1c3c4ccccc4nc-3c[nH]c12 | > 3000 nM | > 3000 nM | > 3000 nM | > 10000 nM | – | > 10000 nM | – |
| CN1C(=O)CN=C(c2cccs2)c2cc(Cl)ccc21 | 13.4 nM | 19.2 nM | 13.2 nM | 11.5 nM | 1.7 | > 300 nM | – |
| CCOC(=O)c1[nH]cc2nc3ccc(O)cc3c-2c1COC | 10.8 nM | 2 nM | 5.4 nM | 18.5 nM | – | 3000 nM | – |
